Lmaj promast = Leishmania major promastigote growth inhibition, primary screen; 9% of 200,000 active; Leishmania major promastigotes, resazurin fluorescence viability; AID 1063, 2008; inhibition, % at 10 µM; in the data active = inhibition above about 50%;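 also: promastigotes grown with compound for 44 hours at 28 °C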
Mdm2-MdmX inh = inhibitors of human Mdm2-MdmX association, primary screen, cell-based, luminescence, split luciferase, SaOS-2, uHTS; SaOS-2 split-luciferase Mdm2/MdmX complementation; AID 485346, 2010; Protein Mdm4 (Homo sapiens) + E3 ubiquitin-protein ligase Mdm2 (Homo sapiens), …; 3% of 330,000 active; inhibition, % at 8 µM;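 active = inhibition of at least 50% at 8 µM in the primary screen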
Target sequence (O15151 whole entry, looked up): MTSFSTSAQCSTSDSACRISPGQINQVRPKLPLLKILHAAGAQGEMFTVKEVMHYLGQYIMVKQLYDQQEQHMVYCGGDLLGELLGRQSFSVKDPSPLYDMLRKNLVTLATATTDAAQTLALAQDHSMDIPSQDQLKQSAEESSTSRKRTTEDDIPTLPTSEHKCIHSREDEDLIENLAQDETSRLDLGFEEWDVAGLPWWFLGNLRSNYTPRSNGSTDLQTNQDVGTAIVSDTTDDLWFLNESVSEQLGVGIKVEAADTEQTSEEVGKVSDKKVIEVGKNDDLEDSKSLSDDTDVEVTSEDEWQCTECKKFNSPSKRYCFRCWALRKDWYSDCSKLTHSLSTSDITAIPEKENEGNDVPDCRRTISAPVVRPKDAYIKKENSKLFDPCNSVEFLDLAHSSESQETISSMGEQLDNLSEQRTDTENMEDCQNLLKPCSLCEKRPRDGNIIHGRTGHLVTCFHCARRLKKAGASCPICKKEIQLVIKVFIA
Target sequence (Q00987 whole entry, looked up): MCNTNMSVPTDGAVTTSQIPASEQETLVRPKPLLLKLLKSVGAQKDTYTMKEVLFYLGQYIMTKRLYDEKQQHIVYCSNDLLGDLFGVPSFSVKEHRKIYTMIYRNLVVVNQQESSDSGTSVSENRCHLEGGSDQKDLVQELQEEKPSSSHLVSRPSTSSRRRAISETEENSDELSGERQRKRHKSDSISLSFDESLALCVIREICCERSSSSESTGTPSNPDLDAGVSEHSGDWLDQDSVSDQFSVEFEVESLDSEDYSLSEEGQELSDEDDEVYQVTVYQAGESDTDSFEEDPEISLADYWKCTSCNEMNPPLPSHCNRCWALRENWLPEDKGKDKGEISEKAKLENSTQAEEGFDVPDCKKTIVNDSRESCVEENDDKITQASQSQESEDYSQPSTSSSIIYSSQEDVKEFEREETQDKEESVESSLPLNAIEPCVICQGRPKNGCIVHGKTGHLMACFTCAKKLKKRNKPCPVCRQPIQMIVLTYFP
CSC inhib = cancer stem cell viability inhibitors, primary screen, luminescence; cancer stem cell-like cells viability; inhibition, % at 7.5 µM; 1.1% of 300,000 active; AID 2717, 2010; in the data active = inhibition above about 75%; inconclusive = no clear call, values can overlap the other calls; tested in HMLE shEcad cells
Beta apoptosis = inhibitors of cytokine-induced beta cell apoptosis, primary screen, luminescence; 0.8% of 300,000 active; protection from apoptosis, % (concentration not given with the values); AID 435005, 2010; INS-1E cytokine-induced death, ATP luminescence, 48 h; percent of positive-control rescue, neutral wells zero;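 active = Every replicate reaches about 75%, or at least half do and their mean reaches it too, limit read from the data; inconclusive = At least half of replicates reach the limit but their mean does not; inactive = Under half of replicates reach the limit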;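 also: 0% = cytokine-treated negative control wells and 100% = positive control rescue; higher means more ATP so stronger rescue from cytokine killing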
T cruzi inh = inhibitors of intracellular T. cruzi growth, primary screen, luminescence, NIH3T3 host cells; T. cruzi beta-gal in NIH3T3, 90 h; inhibition, % (no concentration beside the values); 1.4% of 300,000 active; AID 1885, 2009;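 active = mean inhibition across valid replicates above about 55%, limit read from the data; inconclusive = mean below that limit but half or more replicates reach it; inactive = mean below it, under half of replicates reach it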;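 also: signal also drops with host cell toxicity which is not excluded here; 0% = plate median of DMSO wells and 100% = zero luminescence signal; higher percent means less beta-gal luminescence so fewer parasites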
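Assay system: NIH/3T3 host cells with β-galactosidase reporter T. cruzi; input: 5,000 host fibroblasts per well; compound: single 50 nL compound addition per well in DMSO; timing: ≥90 h infection period, 3 h prior cell attachment; measured by: GalScreen β-gal luminescence, detergent lysis, 60 min; evaluation: percent inhibition of parasite-derived β-gal signal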
SKKanGAS inh = S. pyogenes SKKanGAS growth inhibitors in kanamycin, primary screen, streptokinase expression inhibitor project, SKKanGAS strain, BacTiter-Glo luminescence. 6 h. inhibition, % at 7.5 µM. 1.3% of 300,000 active. AID 1662, 2009;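 active = mean replicate score, as percent of positive control median, at least 50; inconclusive = mean below 50 but one replicate at or above 50; inactive = mean and every replicate below 50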;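 also: strain carries kanamycin resistance gene driven by streptokinase promoter and grows in 40 µg/ml kanamycin; loss of luminescence reflects streptokinase promoter inhibition or plain growth inhibition; 0% = median of DMSO wells and 100% = positive control at its reference dose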
Mdm2 MdmX conf = Mdm2-MdmX complex disruptors, retested hits, confirmation, luminescence, single concentration | shares compounds with Mdm2-MdmX inh | Mdm2-MdmX binding, luminescent assay | inhibition, % at 8 µM | 55% of 10,000 active; in the data active = inhibition above about 40%
FLuc counter = full-length luciferase signal inhibition, confirmation, counter-screen for Mdm2/MdmX interaction inhibitor project, cell-based, single concentration, SaOS-2 | shares compounds with Mdm2-MdmX inh | SaOS-2 full-length luciferase counterscreen, luminescence | inhibition, % at 8 µM | 77% of 6,200 active | AID 504607, 2011;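 active = mean inhibition at 8 µM reaching about 37%, which flags the compound as non-specific, limit read from the data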;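 also: p53-null SaOS-2 cells with luciferase driven by a doxycycline-inducible promoter; compound on cells about two nights before reading with doxycycline added after day one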
The depositor's hits bear a star; ? = inconclusive; . = no result shown. Compounds with a hit are over-represented: about 9.4% of the library has one in this group of screens.

SMILES	Lmaj promast	Mdm2-MdmX inh	CSC inhib	Beta apoptosis	T cruzi inh	SKKanGAS inh	Mdm2 MdmX conf	FLuc counter
COc1ccc(C(C[N+](=O)[O-])c2c(-c3ccccc3)cc3ccccn23)cc1 (centres undefined)	100*	96*	?	-8	-15	-1	16	.
O=C(O)c1cccc(N=NN2CCOCC2)c1	-6	-18	-2	13	1	6	.	.
O=C(NCC(c1ccco1)N1CCc2ccccc21)c1cccc([N+](=O)[O-])c1 (centres undefined)	.	2	-3	4	0	4	.	.
O=C(/C(=C/c1ccc(Cl)cc1)c1nc2ccccc2[nH]1)c1cccs1	100*	81*	93*	126*	59*	0	100*	51*
Oc1ccc(/C=N/n2c(COc3ccccc3)n[nH]c2=S)c(O)c1	.	14	.	.	-17	1	.	.
Cc1n[nH]c(=S)n1/N=C/c1ccccc1OCc1ccc(Cl)cc1Cl	36	53*	-6	8	-2	2	11	.
Cc1ccc([C@@H]2CC=C(C(=O)O)[C@H](c3ccccc3F)N2S(=O)(=O)c2ccccc2C)cc1	.	-39	.	.	.	.	.	.
CCN1CCCC(CO)(Cc2ccccc2)C1 (centres undefined)	1	-15	-9	2	-1	1	.	.
Oc1ccc(CCNc2ncnc3ccc(Cl)cc23)cc1	.	64*	86*	107*	-14	2	73*	29
Cc1c(C(=O)Nc2ccc(S(=O)(=O)N(C)C3CCN(C)CC3)cc2)oc2ccccc12	.	92*	1	-2	.	.	35	.
Nc1nc(-c2ccccc2)nc(-c2ccccc2O)n1	-4	62*	11	3	-2	14	25	.
Cc1ccc(NC(=O)C(C)OC(=O)Cn2cnc3ccccc3c2=O)cc1 (centres undefined)	.	-13	-26	.	-2	-4	.	.
CCOc1ccc(C(=O)Nc2ccc(NC(=O)c3ccco3)c(Cl)c2)cc1Br	-3	4	6	5	-24	-7	.	.
CC(C)c1ccc(NC(=O)C2CCN(c3ncnc4c3nc3n4CCCCC3)CC2)cc1	.	72*	-14	16	11	2	30	.
CN(CCCNC(=O)c1ccc(CS(=O)c2ccc(Br)cc2)o1)Cc1ccccc1 (centres undefined)	.	14	21	-4	43	21	.	.
CC(CCc1ccc(O)cc1)NC(c1ccccc1)c1ccc(Cl)cc1 (centres undefined)	.	-1	48	1	21	9	.	.
Fc1ccc(C2c3[nH]c4ccccc4c3CCN2Cc2cccn2-c2ncccn2)cc1 (centres undefined)	67*	78*	-8	4	70*	3	62*	61*
CCN1C(=O)/C(=C\c2nc3ccccc3c(=O)n2-c2ccccc2)c2ccccc21	77*	51*	.	.	24	6	33	.
COc1cc(OCc2ccccc2)c(C(=O)/C=C/c2ccc3c(c2)OCO3)c(OC)c1OC	.	70*	37	-7	44	-2	37	.
COc1ccc(C2Nc3ccc4ccccc4c3-c3c2c(=O)oc2ccccc32)cc1 (centres undefined)	100*	79*	49	14	66*	-8	21	.
COC(CN(C)C(=O)C1CCCN(S(=O)(=O)c2ccc3c(c2)oc(=O)n3C)C1)OC (centres undefined)	.	11	3	-8	-5	3	.	.
Cc1cc(OC(F)F)ccc1NC(=O)Nc1ccc([N+](=O)[O-])cc1	21	96*	-28	64	15	13	86*	47*
Cc1ccc(C)c(NC(=O)c2ccccc2NS(=O)(=O)c2cc([N+](=O)[O-])ccc2C)c1	63*	89*	97*	112*	-35	.	94*	40*
COc1ccc(NC(=O)NC2CCCc3ccccc32)cc1OC (centres undefined)	.	10	1	5	2	3	.	.
CCOc1ccc2nc(Cl)c(C3CC(c4ccccc4)=NN3C(=O)c3ccco3)cc2c1 (centres undefined)	43	56*	34	4	-1	3	8	.

Compound activity deposited in PubChem BioAssay by several laboratories.
